Bioassay records from PubChem.
PfG6PD inh: PfG6PD (Plasmodium falciparum) enzyme inhibition. PfGluPho enzyme, NADPH resazurin-diaphorase fluorescence. 350,000 tested, 0.78% active. inhibition, % at 20 µM;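 active = inhibition reaching at least a set limit at 20 µM in the primary screen, cut at about 59% in these data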;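 note: 0% = DMSO wells with substrate and 100% = DMSO wells lacking glucose-6-phosphate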
Diaphorase inh: inhibits diaphorase or chemically oxidizes, flagging diaphorase assay artifacts; diaphorase resazurin-to-resorufin fluorescence, NADH, 16 min; bacterial (C. kluyveri) enzyme, not human; inhibition, % at 20 µM; 190,000 tested, 0.69% active; AID 1217;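 active = primary screen inhibition at 20 µM above a set limit, cut at about 50% in these data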;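 note: plate controls were DMSO with full reaction for no effect and wells lacking NADH for full effect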
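System: Diaphorase enzyme from Clostridium kluyveri | Amount: Enzyme working solution with 0.14 U/mL diaphorase | Benchmarks: No-NADH positive control and DMSO neutral control | Signal: Fluorescence of resorufin formed from resazurin, Ex 544/Em 590 nm | Schedule: 16-min room-temperature incubation before reading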
HKDC1 inhibitor: HKDC1 (human) hexokinase inhibition. Q2TB90. recombinant HKDC1, G6PDH/diaphorase resazurin coupled fluorescence. inhibition, % at 20 µM. 340,000 tested, 0.16% active;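 active = inhibition above about 35% when tested at 20 µM, limit read from the data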;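 note: plate controls were DMSO wells with enzyme for no effect and DMSO wells lacking enzyme for full effect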
Target sequence (Q2TB90 whole entry, looked up): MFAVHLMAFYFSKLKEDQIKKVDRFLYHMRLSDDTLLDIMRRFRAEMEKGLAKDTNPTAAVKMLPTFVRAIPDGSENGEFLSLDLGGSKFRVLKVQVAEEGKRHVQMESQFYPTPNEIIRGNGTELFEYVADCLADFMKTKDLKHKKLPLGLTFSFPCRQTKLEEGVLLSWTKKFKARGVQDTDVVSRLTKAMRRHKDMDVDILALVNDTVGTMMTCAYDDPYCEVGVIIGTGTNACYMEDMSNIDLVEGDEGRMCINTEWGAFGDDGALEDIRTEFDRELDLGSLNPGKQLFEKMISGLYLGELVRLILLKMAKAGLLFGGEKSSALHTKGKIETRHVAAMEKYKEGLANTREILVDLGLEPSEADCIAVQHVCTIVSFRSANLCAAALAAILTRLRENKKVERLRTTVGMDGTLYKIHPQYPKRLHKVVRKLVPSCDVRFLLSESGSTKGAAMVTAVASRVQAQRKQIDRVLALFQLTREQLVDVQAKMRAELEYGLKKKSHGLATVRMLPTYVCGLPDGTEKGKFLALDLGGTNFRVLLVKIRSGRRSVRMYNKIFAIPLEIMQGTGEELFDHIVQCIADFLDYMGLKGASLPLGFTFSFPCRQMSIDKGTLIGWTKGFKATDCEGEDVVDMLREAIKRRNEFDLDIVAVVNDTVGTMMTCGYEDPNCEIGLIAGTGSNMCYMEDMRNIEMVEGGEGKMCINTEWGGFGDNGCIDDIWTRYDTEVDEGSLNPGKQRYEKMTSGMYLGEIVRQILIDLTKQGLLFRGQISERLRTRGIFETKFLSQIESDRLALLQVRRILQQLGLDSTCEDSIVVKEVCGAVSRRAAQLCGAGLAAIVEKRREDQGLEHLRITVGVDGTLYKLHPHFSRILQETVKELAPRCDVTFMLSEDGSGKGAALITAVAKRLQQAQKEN
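Assay system: in-house recombinant HK5 (HKDC1) enzyme. Input: HKDC1 at 5 µg/mL. Medium: Tris pH 8.0 buffer with MgCl2, Tween-20, BSA, BME. Dosing: single 20 µM dose. Schedule: 90 min reaction incubation at room temperature, dark. Signal: resazurin-to-resorufin fluorescence via G6PDH and diaphorase coupling, 525/613 nm. Controls: DMSO-enzyme wells negative, buffer-substituted wells positive.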
G6PDH counter: counter-screen for G6PDH assay hits: L. mesenteroides G6PDH inhibition | Purified L. mesenteroides G6PDH, diaphorase/resazurin coupled fluorescence, 45 min | inhibition, % at 5 µM | 200,000 tested, 0.12% active | AID 1020; in the data active = inhibition above about 50%
PfGluPho conf: confirmation of Plasmodium falciparum G6PD inhibitors | inhibition, % at 20 µM | 2,400 tested, 34% active | recombinant PfGluPho, NADPH-diaphorase-resazurin fluorescence | shares compounds with PfG6PD inh;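 active = inhibition of at least 50% at 20 µM in any single replicate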;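 note: 0% = DMSO with substrate and 100% = DMSO lacking glucose-6-phosphate substrate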
Diaphorase 10uM: diaphorase inhibition or oxidation at 10 uM NADPH; AID 504862; inhibition, % at 20 µM; 820 tested, 39% active; shares compounds with PfG6PD inh; diaphorase-coupled resazurin reduction, fluorescence, NADPH 10 uM;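 active = average inhibition reaching 50% or more with the compound at 20 µM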;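 note: resorufin red fluorescence formed as diaphorase reduces resazurin using NADPH; 0% = DMSO with enzyme and 100% = DMSO without enzyme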
Diaph ctr 30uM: diaphorase inhibition or oxidation at 30 uM NADPH; 820 tested, 29% active; AID 504863; inhibition, % at 20 µM; Diaphorase/resazurin coupled assay, resorufin fluorescence; shares compounds with PfG6PD inh;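 active = inhibition averaging 50% or more, tested at 20 µM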;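 note: 0% = DMSO with enzyme and 100% = DMSO wells lacking diaphorase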
Numbers without * were called inactive; nt = no result shown. An excerpt weighted towards active compounds, which were near 1.2% of everything screened.

SMILES	PfG6PD inh	Diaphorase inh	HKDC1 inhibitor	G6PDH counter	PfGluPho conf	Diaphorase 10uM	Diaph ctr 30uM
Cc1cc(=O)oc2cc(OCC(=O)N3CCOCC3)ccc12	68*	8	2	1	28	nt	nt
O=C(NCc1ccco1)c1cccnc1-c1nc2ccccc2s1	60*	7	8	-12	25	nt	nt
Cc1ccc(O)c(C=Nc2cc(C)ccc2O)c1	25	18	-5	7	nt	nt	nt
O=C1C=CC2=C3c4cc(O)c(O)cc4CC3(O)COC2=C1O (centres undefined)	81*	nt	34	nt	68*	16	22
CCOC(=O)C1CCN(C(=O)COC(=O)CSc2ccccc2C)CC1	-3	nt	-4	nt	nt	nt	nt
O=c1c2cc(C(F)(F)F)ccc2sn1-c1ccccc1	128*	nt	nt	nt	94*	-3	5
COc1ccccc1C(=O)NN(C)C1=NS(=O)(=O)c2ccccc21	-4	nt	-3	nt	nt	nt	nt
COC(=O)CCCC1=CC2=CC(=O)C(C)(OC(=O)c3cccs3)C(=O)C2=CN1Cc1ccccc1 (centres undefined)	75*	nt	22	nt	43	nt	nt
O=C(CSc1ncnc2sc3c(c12)CCCCC3)NCc1ccco1	-1	13	1	3	nt	nt	nt
CC1=C(C(=O)N2CCOCC2)CC(CC(=O)NCCCCc2ccccc2)C(=O)N1CCC1=CCCCC1 (centres undefined)	8	nt	nt	nt	nt	nt	nt
O=C(CCCOc1ccc(Cl)cc1Cl)N/N=C/c1ccc(Cl)cc1	62*	5	-7	-5	21	nt	nt
CCCCN(C(=O)C1CC(=O)N(Cc2ccc(C)cc2)C1)c1c(N)n(CC(C)C)c(=O)[nH]c1=O (centres undefined)	9	nt	-3	nt	nt	nt	nt
COc1ccc(NS(=O)(=O)c2ccc3oc(=O)c4[nH]c(=O)c(=O)n(C)c4c3c2)cc1	-22	nt	4	nt	nt	nt	nt
Cc1cc(C)nc(NS(=O)(=O)c2ccccc2)n1	0	11	5	3	nt	nt	nt
CCCc1cc(C(=O)OCC(=O)N2CCN(c3ccc(OC)cc3)CC2)sc1C	14	nt	5	nt	nt	nt	nt
O=C1CC(N2CCN(c3ccc(O)cc3)CC2)C(=O)N1c1ccc2c(c1)OCO2 (centres undefined)	60*	31	-4	16	29	nt	nt
CCOCC(=O)Nc1nnc(COc2ccc(Cl)cc2)s1	62*	4	-12	9	15	nt	nt
CCSc1ncnc2c1sc1nc(-c3ccco3)c3c(c12)CC(C)(C)OC3	nt	26	nt	-9	nt	nt	nt
COC(=O)CCC(=O)OC1(C)C(=O)C=C2C=C(C3CC3)N(CCc3c[nH]c4ccccc34)C=C2C1=O (centres undefined)	65*	nt	24	nt	38	nt	nt
C/C(NCCc1ccc(O)cc1)=C1/CCOC1=O	-6	nt	nt	nt	nt	nt	nt
COc1ccc(C(=O)Nc2nc3ccccc3s2)c(OC)c1	76*	nt	3	nt	13	nt	nt
CCOC(=O)c1ccc(/[N+]([O-])=C/c2ccccc2)cc1	90*	nt	-1	nt	97*	49	8
COc1ccc(-n2c(=S)[nH]c3c(sc(=S)n3-c3ccccc3)c2=O)c(OC)c1	89*	36	-13	6	61*	-3	4
COc1cc(Sc2ccc(C)cc2)c(OC)cc1N	60*	16	17	35	56*	17	17
CC(C)(C)Cc1nnc(NC(=O)CCc2ccccc2)s1	5	nt	-4	nt	nt	nt	nt
SMILES	PfG6PD inh	Diaphorase inh	HKDC1 inhibitor	G6PDH counter	PfGluPho conf	Diaphorase 10uM	Diaph ctr 30uM
COc1ccc(N=Nc2ccc(N)nc2N)cc1	22	nt	0	nt	nt	nt	nt
Cc1cc(Cl)ccc1OCC(=O)Nc1ccccc1C(=O)N1CCOCC1	3	nt	-3	nt	nt	nt	nt
CCOc1ccc2c(c1)C(=O)C(=O)N2CC1COc2ccccc2O1 (centres undefined)	63*	nt	24	nt	11	nt	nt
CCOc1ccc(CCNC(=O)c2cccc(-n3cnnn3)c2)cc1OCC	7	nt	-4	nt	nt	nt	nt
Cc1cc(OCc2nc(N)nc(N)c2-c2ccc(Cl)c(Cl)c2)ccc1[N+](=O)[O-]	13	nt	1	nt	nt	nt	nt
O=C(Nc1ccccc1N1CCOCC1)c1cc2ccccc2o1	6	nt	-5	nt	nt	nt	nt
Cc1ccc(SCCC(=O)N/N=C/c2cccnc2)cc1	74*	19	9	0	67*	80*	66*
O=C(CSc1nc2ncc(Cl)cc2[nH]1)NCC(=O)Nc1ccc(F)c(F)c1F	79*	nt	0	nt	31	nt	nt
CC(C)Sc1nnc(NC(=O)c2ccc3c(c2)OCO3)s1	100*	nt	-1	nt	66*	59*	46
COc1ccc(NC(=O)C2Cc3ccccc3CN2C(=O)c2ccco2)cc1 (centres undefined)	4	nt	-4	nt	nt	nt	nt
CCN1CCN(c2nc(C)nc3c2sc(=S)n3C)CC1	76*	24	-5	-22	62*	-19	-15
C[C@@H]1CN([C@@H](C)CO)C(=O)c2cc(Br)cnc2O[C@@H]1CN(C)C(=O)CN(C)C	4	nt	nt	nt	nt	nt	nt
COc1cc(CC2COC(c3ccc(O)c(OC)c3)C2COC(C)=O)ccc1O (centres undefined)	6	nt	7	nt	nt	nt	nt
C=CCn1c(N)c(C(=O)NCCC2=CCCCC2)sc1=S	69*	19	-1	18	29	nt	nt
O=C(N/N=C/c1ccccn1)c1cccc(S(=O)(=O)Nc2ccccc2Cl)c1	40	12	-5	12	nt	nt	nt
Oc1ccccc1NCC(O)Cn1ccc2ccccc21 (centres undefined)	66*	25	23	40	28	nt	nt
S=C(Nc1ccc(Cl)cc1Cl)Nn1cnnc1	47	14	4	17	-24	nt	nt
CN(CCO)c1cc(Sc2nc3ccccc3s2)c2nonc2c1[N+](=O)[O-]	88*	2	4	5	70*	4	-12
O=C(CNC(=O)c1cccs1)OCC(=O)c1ccc([N+](=O)[O-])cc1	68*	-2	-1	10	49*	-8	-10
O=C(O)c1cccc(-n2cccc2/C=C2/NC(=O)N(c3cccc(Cl)c3)C2=O)c1	-14	nt	2	nt	nt	nt	nt
COC(=O)CCC(=O)OC1(C)C(=O)C2=CN(CCCOC(C)C)C(c3ccc(OC)cc3)=CC2=C(Br)C1=O (centres undefined)	82*	nt	28	nt	38	nt	nt
CC(C)(C)NC(=O)C1(N2C(=O)c3ccccc3C2=O)CCCC1	-7	nt	-5	nt	nt	nt	nt
CN(C)c1ccc(N=Cc2nc(-c3ccccc3)oc2O)cc1	31	19	-2	1	nt	nt	nt
On1onc2c3cc(-c4ccccc4)nc3ccc21	90*	23	1	8	7	nt	nt
COc1cc(C(=O)Nc2sc3c(c2C(=O)O)CCC3)cc(OC)c1OC	7	nt	3	nt	nt	nt	nt
Cc1cccc(OC(=O)c2ccc3c(=O)n4c(nc3c2)CCC4)c1	1	nt	nt	nt	nt	nt	nt
CCCc1nc(SCc2ccc(Cl)cc2Cl)n[nH]1	72*	18	1	-1	44	nt	nt
O=C(c1ccco1)N1CCN(Cc2nnc(-c3cccc(Cl)c3)o2)CC1	-1	nt	3	nt	nt	nt	nt
CC(=O)N(Cc1c(C)nn(-c2ccccc2)c1Cl)c1ccc(Cl)cc1	-7	8	2	7	nt	nt	nt
O=c1c2ccccc2sn1-c1ccccc1	112*	9	-3	-2	114*	-4	-16
